Assay results as given in ChEMBL document CHEMBL5325511, “Discovery of N-(4-(Aminomethyl)phenyl)-5-methylpyrimidin-2-amine Derivatives as Potent and Selective JAK2 Inhibitors” (ACS Med Chem Lett, 2023).
Activity calls are given as the source filed them. No cut-off for these calls is given here.

Columns and labels:
[1] = biological target: Tyrosine-protein kinase JAK2 (Homo sapiens, UniProt O60674); test: Inhibition of JAK2 (unknown origin) in presence of Mg/ATP mixture by [gamma p33]-ATP based radiometric assay
Method in brief: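 IC50 values determined by Eurofins Discovery.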

[2] = Clearance in Sprague-Dawley rat at 5 mg/kg, po measured upto 24 hrs by LC-MS/MS analysis; type: ADME, organism-based; conditions: in vivo
Method in brief: (§1)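 Sprague–Dawley rats, n = 5, dosed at 5 mg/kg as a solution in 2% ethanol and 1% Tween 80, pH 5.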

[3] = AUC(0 to t) in Sprague-Dawley rat at 5 mg/kg, po measured upto 24 hrs by LC-MS/MS analysis; type: ADME, organism-based; parameters: time < 24 hrs, dose 5 mg/kg, route po; conditions: in vivo; method in brief: as §1
[4] = Oral bioavailability in Sprague-Dawley rat at 5 mg/kg measured upto 24 hrs by LC-MS/MS analysis; type: ADME, organism-based; conditions: in vivo
Method in brief: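 Sprague–Dawley rats, n = 5 per group, dosed at 5 mg/kg as a solution in 2% ethanol and 1% Tween 80, pH 5.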

[5] = biological target: Tyrosine-protein kinase Lck (Homo sapiens) (UniProt P06239); test: Inhibition of LCK (unknown origin)
Method in brief: (§2)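 Kinase panel profiling (KinaseProfile, run by an outside contractor). The inhibitor was tested at 1 μM in duplicate against DMSO control. The value is % control, the percentage of kinase activity remaining.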

[6] = biological target: Tyrosine-protein kinase Lyn (Homo sapiens) (UniProt P07948); test: Inhibition of LYN (unknown origin); method in brief: as §2
[7] = system: BaF3; test: Inhibition of JAK2/STAT signaling pathway in mouse BaF3 cells harbouring JAK2 V617F mutant assessed as reduction in AKT phosphorylation at 10 to 1000 nM by Western blot analysis; type: cell-based; conditions: dose 10-1000 nM
Method in brief: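 Ba/F3 JAK2V617F cells treated with compound at increasing concentrations. Phosphorylation levels of JAK2, STAT3, STAT5 and AKT assessed by Western blot.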

Tyrosine-protein kinase Lck (Homo sapiens), sequence (P06239 2-509 limits assumed): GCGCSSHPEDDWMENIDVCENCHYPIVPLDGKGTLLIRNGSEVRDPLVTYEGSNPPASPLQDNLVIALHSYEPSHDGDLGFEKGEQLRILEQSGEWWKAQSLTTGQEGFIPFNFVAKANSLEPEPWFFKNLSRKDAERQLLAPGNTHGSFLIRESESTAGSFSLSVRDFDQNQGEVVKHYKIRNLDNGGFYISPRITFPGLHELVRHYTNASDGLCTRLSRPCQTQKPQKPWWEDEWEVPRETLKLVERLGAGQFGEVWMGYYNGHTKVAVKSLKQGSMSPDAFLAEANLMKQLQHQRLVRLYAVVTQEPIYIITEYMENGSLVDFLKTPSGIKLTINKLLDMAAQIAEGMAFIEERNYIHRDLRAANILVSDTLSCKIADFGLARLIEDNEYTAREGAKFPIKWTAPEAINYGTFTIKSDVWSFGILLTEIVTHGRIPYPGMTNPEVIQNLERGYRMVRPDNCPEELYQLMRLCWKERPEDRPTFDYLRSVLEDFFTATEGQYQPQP
Tyrosine-protein kinase JAK2, sequence (O60674 whole entry): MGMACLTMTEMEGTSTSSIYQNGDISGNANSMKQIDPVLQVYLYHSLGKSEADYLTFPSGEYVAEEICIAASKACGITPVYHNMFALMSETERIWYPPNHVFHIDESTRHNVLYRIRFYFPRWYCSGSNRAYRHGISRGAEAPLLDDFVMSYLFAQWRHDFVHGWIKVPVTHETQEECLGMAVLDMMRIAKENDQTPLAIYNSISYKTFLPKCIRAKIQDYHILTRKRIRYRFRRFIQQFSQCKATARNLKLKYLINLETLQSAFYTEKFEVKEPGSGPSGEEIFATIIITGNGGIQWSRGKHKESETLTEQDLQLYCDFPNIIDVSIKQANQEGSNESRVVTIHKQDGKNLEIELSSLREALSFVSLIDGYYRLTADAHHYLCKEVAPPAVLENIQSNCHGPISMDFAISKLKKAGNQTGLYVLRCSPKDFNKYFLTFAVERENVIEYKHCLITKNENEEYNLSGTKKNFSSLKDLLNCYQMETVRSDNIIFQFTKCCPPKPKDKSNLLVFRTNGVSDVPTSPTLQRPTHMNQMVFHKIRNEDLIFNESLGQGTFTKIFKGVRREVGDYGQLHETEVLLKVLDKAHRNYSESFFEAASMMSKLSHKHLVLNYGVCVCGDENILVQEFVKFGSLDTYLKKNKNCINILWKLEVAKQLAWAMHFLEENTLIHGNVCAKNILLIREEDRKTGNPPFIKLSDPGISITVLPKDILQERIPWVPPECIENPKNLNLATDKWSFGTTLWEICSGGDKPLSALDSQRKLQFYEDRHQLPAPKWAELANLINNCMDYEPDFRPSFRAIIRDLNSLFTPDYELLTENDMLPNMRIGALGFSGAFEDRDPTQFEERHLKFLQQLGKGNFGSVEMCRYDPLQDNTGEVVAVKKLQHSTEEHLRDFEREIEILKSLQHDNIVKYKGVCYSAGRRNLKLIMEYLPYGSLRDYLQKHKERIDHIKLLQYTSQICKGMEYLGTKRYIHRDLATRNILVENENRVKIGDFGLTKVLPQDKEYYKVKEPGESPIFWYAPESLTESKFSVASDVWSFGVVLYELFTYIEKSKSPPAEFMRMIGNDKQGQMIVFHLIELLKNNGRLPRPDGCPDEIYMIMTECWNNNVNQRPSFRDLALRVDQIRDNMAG
Tyrosine-protein kinase Lyn (Homo sapiens), sequence (P07948 2-512 limits assumed): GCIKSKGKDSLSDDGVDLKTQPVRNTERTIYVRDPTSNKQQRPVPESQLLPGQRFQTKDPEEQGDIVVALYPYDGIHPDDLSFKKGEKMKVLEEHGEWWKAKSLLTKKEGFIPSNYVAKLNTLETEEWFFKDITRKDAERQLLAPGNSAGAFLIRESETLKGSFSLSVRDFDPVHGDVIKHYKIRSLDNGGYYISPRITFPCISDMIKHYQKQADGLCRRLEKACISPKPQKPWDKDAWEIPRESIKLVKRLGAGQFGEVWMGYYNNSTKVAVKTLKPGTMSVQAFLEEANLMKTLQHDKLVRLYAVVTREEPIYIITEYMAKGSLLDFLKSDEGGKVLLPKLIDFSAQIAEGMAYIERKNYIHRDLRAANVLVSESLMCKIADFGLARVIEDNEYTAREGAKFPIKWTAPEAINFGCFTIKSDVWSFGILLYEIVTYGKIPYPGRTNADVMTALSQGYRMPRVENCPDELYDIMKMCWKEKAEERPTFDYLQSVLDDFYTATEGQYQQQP

IC50 [1]: 5 nM | CL [2]: 295 mL/min/kg | AUCt [3]: 3517.9 ng·h/mL | bioavailability [4]: 41.1% | inhibition [5]: Active | inhibition [6]: Active
Compound: C=CS(=O)(=O)NCc1ccc(Nc2ncc(C)c(-c3cnn(C(C)C)c3)n2)cc1
inhibition [7]: Active
